Source: ChEMBL document CHEMBL1649131, “Tigecycline therapy significantly reduces the concentrations of inflammatory pulmonary cytokines and chemokines in a murine model of Mycoplasma pneumoniae pneumonia” (Antimicrob Agents Chemother, 2009)
In brackets after ≈: the same amount, converted by molar mass. Activity calls are given as the source filed them. The rule behind the calls is not given here.

What was measured:
[1] = test system: Mus musculus; assay: Immunological activity in BALB/c mouse infected with Mycoplasma pneumoniae ATCC 29342 assessed as decrease in IL-10 level in bronchoalveolar lavage fluid at 10 mg/kg, sc on first day followed by regimen of 5 mg/kg for 5 days measured after 3 days; type: functional, organism-based
Summary of the method: (§1)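 In BALB/c females infected intranasally with 10^7 CFU M. pneumoniae, sc dosing ran daily from day 1: 10 mg/kg first, then 5 mg/kg; saline placebo. BAL (500 µl SP4 broth via trachea) was collected ~24 h after the last dose at 1, 3 or 6 days of therapy, and cytokine/chemokine concentrations were measured, given as mean ± SD. There were 10 mice/group per time point; t test and two-way ANOVA were used, P<0.05.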

[2] = test system: Mus musculus; assay: Immunological activity in BALB/c mouse infected with Mycoplasma pneumoniae ATCC 29342 assessed as decrease in INF-gamma level in bronchoalveolar lavage fluid at 10 mg/kg, sc on first day followed by regimen of 5 mg/kg for 5 days measured after 1 days; type: functional, organism-based; summary of the method: as §1
[3] = Cmax in human serum at […] followed by regimen of […] for every 12 hrs; type: ADME, organism-based; parameters: route intravenous
[4] = test system: Mus musculus; assay: Immunological activity in BALB/c mouse infected with Mycoplasma pneumoniae ATCC 29342 assessed as decrease in IL-12 level in bronchoalveolar lavage fluid at 10 mg/kg, sc on first day followed by regimen of 5 mg/kg for 5 days measured after 6 days; type: functional, organism-based; summary of the method: as §1
[5] = AUC in mouse pneumoniae model at 5 mg/kg; type: ADME, organism-based; parameters: dose 5 mg/kg; settings: in vivo
[6] = test system: Mus musculus; assay: Immunological activity in BALB/c mouse infected with Mycoplasma pneumoniae ATCC 29342 assessed as decrease in IL-5 level in bronchoalveolar lavage fluid at 10 mg/kg, sc on first day followed by regimen of 5 mg/kg for 5 days measured after 3 days; type: functional, organism-based; summary of the method: as §1
[7] = test system: Mus musculus; assay: Immunological activity in BALB/c mouse infected with Mycoplasma pneumoniae ATCC 29342 assessed as decrease in IL-12 level in bronchoalveolar lavage fluid at 10 mg/kg, sc on first day followed by regimen of 5 mg/kg for 5 days measured after 1 days; type: functional, organism-based; summary of the method: as §1
[8] = test system: Mus musculus; assay: Immunological activity in BALB/c mouse infected with Mycoplasma pneumoniae ATCC 29342 assessed as decrease in IL-4 level in bronchoalveolar lavage fluid at 10 mg/kg, sc on first day followed by regimen of 5 mg/kg for 5 days measured after 3 days; type: functional, organism-based; summary of the method: as §1
[9] = test system: Mus musculus; assay: Immunological activity in BALB/c mouse infected with Mycoplasma pneumoniae ATCC 29342 assessed as decrease in MIG level in bronchoalveolar lavage fluid at 10 mg/kg, sc on first day followed by regimen of 5 mg/kg for 5 days measured after 6 days; type: functional, organism-based; summary of the method: as §1
[10] = test system: Mus musculus; assay: Immunological activity in BALB/c mouse infected with Mycoplasma pneumoniae ATCC 29342 assessed as decrease in IL-2 level in bronchoalveolar lavage fluid at 10 mg/kg, sc on first day followed by regimen of 5 mg/kg for 5 days measured after 3 days; type: functional, organism-based; summary of the method: as §1
[11] = test system: Mycoplasmoides pneumoniae; assay: Antimicrobial activity against Mycoplasma pneumoniae ATCC 29342 infected in BALB/c mouse assessed as decrease in bacterial infection-induced parenchymal cell histopathology at 10 mg/kg, sc on first day followed by regimen of 5 mg/kg for 5 days measured after 3 days; type: functional, organism-based; settings: M129
Summary of the method: (§2)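 Infected BALB/c mice (2-month-old females, intranasal 10^7 CFU M. pneumoniae, day 0) dosed sc daily from day 1: 10 mg/kg then 5 mg/kg, saline vehicle/placebo. Lungs with trachea fixed in 10% buffered formalin ~24 h after last dose, whole-mount paraffin sections stained H&E and scored for histopathology (HPS) and parenchymal pneumonia subscore; 10 mice/group per time point, two experiments; two-way ANOVA and t test.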

[12] = test system: Mus musculus; assay: Immunological activity in BALB/c mouse infected with Mycoplasma pneumoniae ATCC 29342 assessed as decrease in MIG level in bronchoalveolar lavage fluid at 10 mg/kg, sc on first day followed by regimen of 5 mg/kg for 5 days measured after 3 days; type: functional, organism-based; summary of the method: as §1
[13] = test system: Mus musculus; assay: Immunological activity in BALB/c mouse infected with Mycoplasma pneumoniae ATCC 29342 assessed as decrease in IL1-beta level in bronchoalveolar lavage fluid at 10 mg/kg, sc on first day followed by regimen of 5 mg/kg for 5 days measured after 6 days; type: functional, organism-based; summary of the method: as §1
[14] = test system: Mus musculus; assay: Immunological activity in BALB/c mouse infected with Mycoplasma pneumoniae ATCC 29342 assessed as decrease in MIP-1alpha level in bronchoalveolar lavage fluid at 10 mg/kg, sc on first day followed by regimen of 5 mg/kg for 5 days measured after 3 days; type: functional, organism-based; summary of the method: as §1
[15] = test system: Mycoplasmoides pneumoniae; assay: Antimicrobial activity against Mycoplasma pneumoniae by agar dilution method; type: functional
[16] = Ratio of Cmax in human lung to Cmax in human serum at […] followed by […] regimen for every 12 hrs; type: ADME, organism-based
[17] = test system: Mycoplasmoides pneumoniae; assay: Antimicrobial activity against Mycoplasma pneumoniae ATCC 29342 infected in BALB/c mouse assessed as decrease in bacterial count in bronchoalveolar lavage fluid at 10 mg/kg, sc on first day followed by regimen of 5 mg/kg for 5 days measured after 6 days; type: functional, organism-based; settings: M129
Summary of the method: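 Female BALB/c mice, 2 months old, inoculated intranasally once (day 0) with 10^7 CFU M. pneumoniae in 50 µl SP4 broth under isoflurane. From day 1, sc once daily for 6 days: 10 mg/kg day 1, then 5 mg/kg, in sterile 0.9% NaCl; saline placebo. BAL with 500 µl SP4 broth ~24 h after last dose; undiluted and 10-fold dilutions plated on SP4 agar at 37°C; colonies counted as log10 CFU/ml; 10 mice/group, two experiments.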

[18] = test system: Mus musculus; assay: Immunological activity in BALB/c mouse infected with Mycoplasma pneumoniae ATCC 29342 assessed as decrease in IL1-beta level in bronchoalveolar lavage fluid at 10 mg/kg, sc on first day followed by regimen of 5 mg/kg for 5 days measured after 1 days; type: functional, organism-based; summary of the method: as §1
[19] = test system: Mus musculus; assay: Immunological activity in BALB/c mouse infected with Mycoplasma pneumoniae ATCC 29342 assessed as decrease in MIG level in bronchoalveolar lavage fluid at 10 mg/kg, sc on first day followed by regimen of 5 mg/kg for 5 days measured after 1 days; type: functional, organism-based; summary of the method: as §1
[20] = test system: Mus musculus; assay: Immunological activity in BALB/c mouse infected with Mycoplasma pneumoniae ATCC 29342 assessed as decrease in INF-gamma level in bronchoalveolar lavage fluid at 10 mg/kg, sc on first day followed by regimen of 5 mg/kg for 5 days measured after 3 days; type: functional, organism-based; summary of the method: as §1
[21] = test system: Mus musculus; assay: Immunological activity in BALB/c mouse infected with Mycoplasma pneumoniae ATCC 29342 assessed as decrease in IP-10 level in bronchoalveolar lavage fluid at 10 mg/kg, sc on first day followed by regimen of 5 mg/kg for 5 days measured after 3 days; type: functional, organism-based; summary of the method: as §1
[22] = Ratio of AUC in human alveolar cells to AUC in human serum at […] followed by […] regimen for every 12 hrs; type: ADME, organism-based, Pneumocyte; settings: read-out: Ratio AUC
[23] = test system: Mycoplasmoides pneumoniae; assay: Antimicrobial activity against Mycoplasma pneumoniae ATCC 29342 infected in BALB/c mouse assessed as decrease in bacterial infection-induced lung histopathology at 10 mg/kg, sc on first day followed by regimen of 5 mg/kg for 5 days measured after 3 days; type: functional, organism-based; settings: M129; summary of the method: as §2
[24] = AUC (0 to 24 hrs) in human serum at […] followed by regimen of […] for every 12 hrs; type: ADME, organism-based; parameters: time < 24 hr, route intravenous
[25] = test system: Mus musculus; assay: Immunological activity in BALB/c mouse infected with Mycoplasma pneumoniae ATCC 29342 assessed as decrease in IL-6 level in bronchoalveolar lavage fluid at 10 mg/kg, sc on first day followed by regimen of 5 mg/kg for 5 days measured after 3 days; type: functional, organism-based; summary of the method: as §1
[26] = test system: Mus musculus; assay: Immunological activity in BALB/c mouse infected with Mycoplasma pneumoniae ATCC 29342 assessed as decrease in INF-gamma level in bronchoalveolar lavage fluid at 10 mg/kg, sc on first day followed by regimen of 5 mg/kg for 5 days measured after 6 days; type: functional, organism-based; summary of the method: as §1
[27] = test system: Mus musculus; assay: Immunological activity in BALB/c mouse infected with Mycoplasma pneumoniae ATCC 29342 assessed as decrease in KC level in bronchoalveolar lavage fluid at 10 mg/kg, sc on first day followed by regimen of 5 mg/kg for 5 days measured after 3 days; type: functional, organism-based; summary of the method: as §1
[28] = test system: Mus musculus; assay: Immunological activity in BALB/c mouse infected with Mycoplasma pneumoniae ATCC 29342 assessed as decrease in TNFalpha level in bronchoalveolar lavage fluid at 10 mg/kg, sc on first day followed by regimen of 5 mg/kg for 5 days measured after 3 days; type: functional, organism-based; summary of the method: as §1
[29] = test system: Mus musculus; assay: Immunological activity in BALB/c mouse infected with Mycoplasma pneumoniae ATCC 29342 assessed as decrease in IL-12 level in bronchoalveolar lavage fluid at 10 mg/kg, sc on first day followed by regimen of 5 mg/kg for 5 days measured after 3 days; type: functional, organism-based; summary of the method: as §1
[30] = test system: Mus musculus; assay: Immunological activity in BALB/c mouse infected with Mycoplasma pneumoniae ATCC 29342 assessed as decrease in granulocyte-macrophage colony stimulating factor level in bronchoalveolar lavage fluid at 10 mg/kg, sc on first day followed by regimen of 5 mg/kg for 5 days measured after 3 days; type: functional, organism-based; summary of the method: as §1
[31] = test system: Mus musculus; assay: Immunological activity in BALB/c mouse infected with Mycoplasma pneumoniae ATCC 29342 assessed as decrease in MCP-1 level in bronchoalveolar lavage fluid at 10 mg/kg, sc on first day followed by regimen of 5 mg/kg for 5 days measured after 3 days; type: functional, organism-based; summary of the method: as §1
[32] = test system: Mus musculus; assay: Immunological activity in BALB/c mouse infected with Mycoplasma pneumoniae ATCC 29342 assessed as decrease in IL1-beta level in bronchoalveolar lavage fluid at 10 mg/kg, sc on first day followed by regimen of 5 mg/kg for 5 days measured after 3 days; type: functional, organism-based; summary of the method: as §1

Structure (SMILES): CN(C)c1cc(NC(=O)CNC(C)(C)C)c(O)c2c1C[C@H]1C[C@H]3[C@H](N(C)C)C(O)=C(C(N)=O)C(=O)[C@@]3(O)C(O)=C1C2=O [TIGECYCLINE]
- Activity [1]: inactive
- Activity [2]: Active
- Cmax [3]: 630 ng/mL
- Activity [4]: Active
- AUC [5]: 2900 ng·h/mL
- Activity [6]: inactive
- Activity [7]: Active
- Activity [8]: inactive
- Activity [9]: Active
- Activity [10]: inactive
- Activity [11]: Active
- Activity [12]: Active
- Activity [13]: Active
- Activity [14]: Active
- MIC [15]: 0.06 µg/mL (≈ 0.102 µM)
- Kp at 12 h [16]: 8.6
- Activity [17]: Active
- Activity [18]: Active
- Activity [19]: Active
- Activity [20]: Active
- Activity [21]: Active
- Kp at 12 h [22]: 78
- Activity [23]: Active
- AUC at 24 h [24]: 4700 ng·h/mL
- Activity [25]: inactive
- Activity [26]: Active
- Activity [27]: inactive
- Activity [28]: Active
- Activity [29]: Active
- Activity [30]: inactive
- Activity [31]: inactive
- Activity [32]: Active
